Bioassay records deposited in PubChem by Johns Hopkins Ion Channel Center.
TRPC6 act – mouse TRPC6 channel activation; B-score at 10 µM; HEK293-TRPC6 membrane potential dye fluorescence; hits give high values; Q61143; actives 0.13% (n = 310,000);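 active = B-score of the integrated fluorescence ratio above library mean plus 3 SD, and starting fluorescence ratio within library mean plus 5 SD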;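 also: higher score means more depolarization so channel activation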
Target sequence (Q61143 whole entry, looked up): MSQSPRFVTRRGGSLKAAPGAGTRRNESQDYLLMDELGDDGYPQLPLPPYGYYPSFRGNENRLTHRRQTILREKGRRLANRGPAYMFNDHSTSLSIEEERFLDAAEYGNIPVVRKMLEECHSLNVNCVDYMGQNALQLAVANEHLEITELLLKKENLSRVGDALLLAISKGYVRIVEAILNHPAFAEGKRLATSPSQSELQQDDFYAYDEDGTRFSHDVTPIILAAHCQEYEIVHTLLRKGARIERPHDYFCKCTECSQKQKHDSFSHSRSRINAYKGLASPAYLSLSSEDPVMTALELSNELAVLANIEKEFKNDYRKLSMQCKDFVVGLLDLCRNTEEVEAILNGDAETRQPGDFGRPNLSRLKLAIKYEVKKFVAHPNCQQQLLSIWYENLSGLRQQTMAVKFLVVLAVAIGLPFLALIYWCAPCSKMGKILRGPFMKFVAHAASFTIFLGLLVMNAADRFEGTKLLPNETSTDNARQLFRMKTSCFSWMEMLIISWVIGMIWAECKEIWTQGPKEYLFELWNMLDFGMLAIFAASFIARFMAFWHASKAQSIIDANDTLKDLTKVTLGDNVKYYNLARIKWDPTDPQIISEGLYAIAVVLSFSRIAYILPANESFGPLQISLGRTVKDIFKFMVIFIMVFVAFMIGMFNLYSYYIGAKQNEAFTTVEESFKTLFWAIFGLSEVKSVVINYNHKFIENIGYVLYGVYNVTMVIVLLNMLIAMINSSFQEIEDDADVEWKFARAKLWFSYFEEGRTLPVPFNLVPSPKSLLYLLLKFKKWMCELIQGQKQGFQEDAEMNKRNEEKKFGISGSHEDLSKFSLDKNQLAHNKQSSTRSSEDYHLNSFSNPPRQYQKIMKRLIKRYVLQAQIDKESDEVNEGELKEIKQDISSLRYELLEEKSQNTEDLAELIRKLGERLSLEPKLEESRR
TRPC4 PAM – allosterically enhances the mouse TRPC4 cation channel; AID 2227; Q9QUQ5; B-score at 10 µM; actives 0.42% (n = 310,000); HEK293 TRPC4beta/mu-opioid, DAMGO EC20, Fluo-4 Ca2+ flux; hits give high values;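 active = B-score of calcium response area above 5 SD of library B-scores, with initial fluorescence ratio within 5 SD of library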;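 also: B-score of integrated fluorescence ratio over time as area under calcium response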
TRPC4 act – opens the mouse TRPC4 cation channel; Q9QUQ5; HEK293 TRPC4beta/mu-opioid, Fluo4 calcium fluorescence; hits give high values; B-score at 10 µM; actives 0.49% (n = 310,000);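 active = B-score above 5 SD of library B-scores, and initial fluorescence ratio not above library mean plus 5 SD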;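 also: positive B-score marks a calcium rise read as TRPC4 activation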
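Assay system: HEK293 cells stably co-expressing mouse TRPC4beta and mu-opioid receptor / Timing: Fluo4 dye loading 45 min at room temperature, 110 s recording / Signal: Fluo4 calcium-sensitive dye fluorescence, kinetic, 1 Hz baseline / Read-out: integrated baseline-normalised fluorescence ratio, converted to per-well B score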
TRPC6 inhibitor – blocks the mouse TRPC6 cation channel | Q61143 | HEK293-TRPC6, membrane potential dye, ACh-evoked depolarization; hits give low values | B-score at 10 µM | actives 1.1% (n = 310,000) | AID 2553;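 active = B-score under library mean minus 3 SD, initial fluorescence not abnormally high, positive integrated signal ratio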;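 also: B-score derived from integrated fluorescence ratio over the kinetic read; more negative B-score means stronger inhibition of depolarization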
TRPC4 inh – inhibitors of mouse TRPC4 channel | HEK293 TRPC4beta/mu-opioid, DAMGO-evoked Fluo4 calcium flux; hits give low values | B-score at 10 µM | actives 0.39% (n = 300,000);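 active = B-score over 3 SD under the library average, no early fluorescence shift, positive overall ratio signal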
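Material: HEK293 cells with stable TRPC4beta plus mu-opioid receptor expression; probe or stimulus: DAMGO in two steps, submaximal then maximal; technique: Fluo4 calcium fluorescence by kinetic imaging, 5 s 1 Hz baseline; measure: integrated fluorescence ratio relative to baseline, converted to per-well B score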
Kir21 inh – inhibitors of mouse Kir2.1 inward-rectifier potassium channel | P35561 | HEK293-Kir2.1, FluxOR thallium flux fluorescence; hits give low values | B-score at 10 µM | actives 0.85% (n = 310,000);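 active = fluorescence ratio B-score at or below minus 3 SD of library scores, with starting-brightness B-score within 2 SD, cut at about -4.2 in these data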;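 also: channel flux triggered by added potassium and thallium sulfate stimulus; B-score of peak minus minimum fluorescence over baseline after thallium stimulus; more negative B-score means stronger Kir2.1 block with less thallium influx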
TRPC4 sel inh 2 – mouse TRPC4 off-target activity of TRPC6 inhibitors, second screen | shares compounds with TRPC6 inhibitor | HEK293 TRPC4/MOR, membrane potential dye fluorescence; channel activated by saturating DAMGO dose | inhibition, % at 10 µM | actives 42% (n = 920);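 active = compounds whose fluorescence signal differed from control wells by over 3 SD, either direction, in both duplicate plates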
TRPC4 spec – tests whether TRPC6 inhibitors also affect mouse TRPC4; activity change, negative = inhibition, % at 10 µM; shares compounds with TRPC6 inhibitor; HEK293 TRPC4/mu-opioid, membrane potential fluorescence; AID 2777; actives 61% (n = 920);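 active = rise or fall in signal beyond 3 SD of buffer-only wells in both replicate plates, either sign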;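 also: integrated kinetic ratio of fluorescence range over baseline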
HEK293 MPD ctr 2-1 – parental HEK293 nonspecific activity of TRPC6 inhibitors, second screen; shares compounds with TRPC6 inhibitor; parental HEK293 membrane potential dye fluorescence; maximal acetylcholine challenge after compound addition; signal change vs control, % at 10 µM; actives 31% (n = 920);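 active = membrane potential signal moving either way by over 3 SD of the maximum-effect control, in both duplicate plates, meaning non-specific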
HEK293 MPD ctr-1 – parental HEK293 nonspecific activity of TRPC6 inhibitors | shares compounds with TRPC6 inhibitor | parental HEK293 membrane potential dye fluorescence | membrane potential signal change, % at 10 µM | actives 60% (n = 920) | AID 2780;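 active = membrane potential signal shifting up or down by more than 3 SD of buffer-only wells, on both duplicate plates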
HEK293 MPD ctr-2 – parental HEK293 nonspecific activity of TRPC6 modulators | membrane potential signal change, % at 10 µM | shares compounds with TRPC6 inhibitor | membrane potential dye fluorescence | actives 51% (n = 2,400);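 active = membrane potential signal moves up or down beyond 5 SD from buffer-only wells, on both duplicate plates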
HEK293 MPD ctr 2-2 – second counter-screen for TRPC6 modulators: effect in parental HEK293 cells; shares compounds with TRPC6 inhibitor; membrane potential dye fluorescence; after compound, maximal acetylcholine stimulation; inhibition, % at 10 µM; actives 14% (n = 2,400);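 active = membrane potential signal drops by more than 5 SD from the mean control signal, in both duplicate plates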;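 also: plate controls were acetylcholine ECmax control wells for no effect and buffer only wells for full effect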
TRPC4/MOR mod – tests whether TRPC6 modulators also affect mouse TRPC4. shares compounds with TRPC6 inhibitor. HEK293 TRPC4/mu-opioid, membrane potential fluorescence. percent change from control (negative = decrease, positive = increase), % at 10 µM. actives 69% (n = 2,400). AID 488927;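 active = membrane potential signal moved up or down beyond 5 SD of buffer control wells, in both duplicate plates, actives on both sides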;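 also: plate controls were assay buffer wells for no effect and DAMGO maximal-effect wells for full effect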
TRPC4 ctr inh 2 – mouse TRPC4 off-target activity of TRPC6 modulators, second screen; HEK293 TRPC4/mu-opioid, membrane potential dye fluorescence; stimulated with maximal-effect DAMGO; shares compounds with TRPC6 inhibitor; inhibition, % at 10 µM; actives 55% (n = 2,400); AID 488928;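 active = drop in membrane potential signal beyond 5 SD of the control wells in both duplicate plates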;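 also: TRPC4 counter screen for TRPC6 hits run under conditions tuned for TRPC6 not TRPC4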
TRPC6 inh conf – mouse TRPC6 inhibitor confirmation. HEK293-TRPC6, membrane potential dye, ACh-evoked depolarization. AID 488960. actives 43% (n = 3,300). inhibition, % at 10 µM. shares compounds with TRPC6 inhibitor;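 active = fluorescence ratio falls more than 5 SD below the full-stimulation control mean, in both duplicate runs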;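 also: integrated fluorescence ratio of peak minus minimum over baseline after agonist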
TRPC6 act conf – mouse TRPC6 activator confirmation; AID 488961; actives 11% (n = 2,800); activation, % at 10 µM; shares compounds with TRPC6 inhibitor; HEK293-TRPC6 membrane potential dye fluorescence, FDSS;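 active = ratio signal rise beyond 5 SD above unstimulated control wells' mean, seen in both duplicate runs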;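 also: plate controls were buffer EC0 wells for no effect and acetylcholine ECmax response for full effect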
The depositor's hits bear a star. Sampled rows, rich in hits. Any-hit rate of the full collection: about 2.9%.

`O=C(CC1CCCCC1)NCc1nc(-c2ccccc2)no1` gave TRPC6 act inactive, TRPC4 PAM inactive, TRPC4 act inactive, TRPC6 inhibitor inactive, TRPC4 inh inactive and Kir21 inh 0.43.
For Cc1c(OCc2nn[nH]n2)ccc2c3c(c(=O)oc12)CCCC3 the results were TRPC6 act inactive, TRPC4 PAM inactive, TRPC4 act inactive, TRPC6 inhibitor inactive, TRPC4 inh inactive and Kir21 inh -0.3.
`Cc1ccccc1CN(c1ccc(C(=O)NCc2cccnc2)cc1)S(C)(=O)=O` gave TRPC6 act inactive, TRPC4 PAM inactive, TRPC4 act inactive, TRPC6 inhibitor inactive, TRPC4 inh inactive and Kir21 inh 0.61.
Screening N#Cc1cccc(C(c2nnnn2CCc2ccccc2)N2CCN(C3CCCCC3)CC2)c1 (centres undefined) returned TRPC6 act inactive, TRPC4 PAM inactive, TRPC4 act inactive, TRPC6 inhibitor -5*, TRPC4 inh inactive, Kir21 inh -3.4, HEK293 MPD ctr-2 inactive, HEK293 MPD ctr 2-2 inactive, TRPC4/MOR mod inactive, TRPC4 ctr inh 2 70%*, TRPC6 inh conf 54%* and TRPC6 act conf inactive.
Screening CCCCn1c(N)c(N(CCOC)C(=O)c2ccc(C)c(S(=O)(=O)N3CCCCC3)c2)c(=O)[nH]c1=O returned TRPC6 act inactive, TRPC4 PAM inactive, TRPC4 act inactive, TRPC6 inhibitor -5.8*, TRPC4 inh inactive, Kir21 inh 0.45, HEK293 MPD ctr-2 inactive, HEK293 MPD ctr 2-2 inactive, TRPC4/MOR mod inactive, TRPC4 ctr inh 2 inactive, TRPC6 inh conf inactive and TRPC6 act conf inactive.
Cc1occc1-c1nnc(SCC(=O)c2ccc3c(c2)OCCO3)n1CC1CCCO1 (centres undefined) was read as TRPC6 act inactive, TRPC4 PAM inactive, TRPC4 act inactive, TRPC6 inhibitor inactive, TRPC4 inh inactive and Kir21 inh -1.5.
